Test results as given in ChEMBL document CHEMBL2331469, “Discovery and Preliminary SAR of Arylpiperazines as Novel, Brainpenetrant Antiprion Compounds” (ACS Med Chem Lett, 2013).

Assays:
Liver microsomes = experiment: Metabolic stability in human liver microsomes assessed as half life by LC-MS analysis; format: ADME, Microsome
Liver = experiment: Metabolic stability in mouse liver microsomes assessed as half life by LC-MS analysis; format: ADME, Microsome
[1] = AUC (0 to 6 hrs) in wild type FVB mouse plasma at 10 mg/kg, po by LC-MS analysis; format: ADME, organism-based; set-up: time < 6 hr, dose 10 mg/kg, route oral
[2] = (§1) Cmax in wild type FVB mouse plasma at 10 mg/kg, po by LC-MS analysis; format: ADME, organism-based; set-up: dose 10 mg/kg, route oral; conditions: FVB, plasma
Brain = experiment: (§2) AUC (0 to 6 hrs) in wild type FVB mouse brain at 10 mg/kg, po by LC-MS analysis; format: ADME, organism-based; set-up: time < 6 hr, dose 10 mg/kg, route oral; conditions: in vivo, 6 h
[3] = Cmax in wild type FVB mouse brain at 10 mg/kg, po by LC-MS analysis; format: ADME, organism-based; set-up: dose 10 mg/kg, route oral
[4] = Cytotoxicity against mouse ScN2a-cl3 cells assessed as cell viability after 5 days by calcein cell viability assay; format: cell-based; conditions: n2a-cl3, 120 h, read-out: LC50 (the source's name)
How it was run: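 Viability of RML prion-infected ScN2a-cl3 cells was read with the fluorescent probe calcein-AM. It was run alongside each PrPSc ELISA EC50 measurement to rule out cytotoxicity, and LC50 was derived from 3 tests.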

[5] = Antiprion activity against sheep RML prion protein-infected in mouse ScN2a-cl3 cells assessed as reduction of PrPSc level after 5 days by ELISA; format: cell-based; conditions: Ovis aries, N2a-cl3, 120 h
How it was run: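 RML prion-infected murine neuroblastoma ScN2a-cl3 cells. PrPSc levels were measured by ELISA, and EC50 was derived from 3 tests. Cell viability was run alongside each EC50 measurement in the same cells using calcein-AM fluorescence, to exclude cytotoxicity.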

N2a-cl3 = experiment: Antiprion activity against sheep RML prion protein-infected in mouse ScN2a-cl3 cells assessed as reduction of PrPSc level after 5 days by ELISA relative to control; format: cell-based; set-up: concentration or dose not given beside the values; conditions: Ovis aries, dose or concentration not given here
[6] = as §2; format: ADME, organism-based; set-up: time < 6 hr, dose 10 mg/kg, route oral; conditions: FVB, brain
Plasma = experiment: as §1; format: ADME, organism-based; set-up: dose 10 mg/kg, route oral; conditions: in vivo

Row | SMILES | EC50 [5] | inhibition (N2a-cl3) | other results
1 | c1cncc(CN2CCN(c3ccc(-c4nc5ccccc5o4)cc3)CC2)c1 | 0.3 µM |  | t1/2 (Liver microsomes): 50.2 min; t1/2 (Liver): 9.2 min; AUC(0-t) at 6 h [1]: 4200 nM·h; Cmax [2]: 0.9 µM; AUC (Brain): 14200 nM·h; Cmax [3]: 3.6 µM; CC50 [4]: > 10 µM
2 | Clc1ccc(N2CCN(Cc3ccc(Br)s3)CC2)cc1 |  | 12% | 
3 | Clc1ccc(N2CCN(Cc3ccco3)CC2)cc1 |  | 13% | 
4 | c1csc(CN2CCN(c3ccc(-c4nc5ccccc5o4)cc3)CC2)c1 | 4.2 µM |  | CC50 [4]: > 10 µM
5 | Cc1ccc(CN2CCN(c3ccc(-c4ncco4)cc3)CC2)o1 | > 10 µM |  | CC50 [4]: > 10 µM
6 | COc1ccc(N2CCN(Cc3ccc(Br)o3)CC2)cc1 |  | 6% | 
7 | COc1ccc(CN2CCN(c3ccc(-c4nc5ccccc5o4)cc3)CC2)cn1 | 1.1 µM |  | t1/2 (Liver microsomes): > 60 min; t1/2 (Liver): 25.2 min; AUC(0-t) at 6 h [1]: 1100 nM·h; Cmax [2]: 0.7 µM; AUC(0-t) at 6 h [6]: 3000 nM·h; Cmax [3]: 1.6 µM; CC50 [4]: > 10 µM
8 | CC(=O)c1ccc(N2CCN(Cc3cccnc3)CC2)cc1 |  | 73% | 
9 | Fc1ccc(N2CCN(Cc3cccnc3)CC2)cc1 | > 32 µM | 27% | 
10 | COc1ccc(N2CCN(Cc3cccnc3)CC2)cc1 | > 32 µM | 10% | 
11 | Fc1ccc(N2CCN(Cc3ccccc3)CC2)cc1 |  | 7% | 
12 | CC(=O)c1ccc(N2CCN(Cc3ccco3)CC2)cc1 |  | 96% | 
13 | Fc1ccccc1N1CCN(Cc2cccnc2)CC1 | > 32 µM |  | 
14 | Clc1cccc(N2CCN(Cc3cccnc3)CC2)c1 | > 32 µM | 4% | 
15 | CC(=O)c1ccc(N2CCN(Cc3ccc(C)o3)CC2)cc1 | 4.62 µM | 78% | 
16 | c1csc(CN2CCN(c3ccc(-c4ncco4)cc3)CC2)c1 | > 10 µM |  | CC50 [4]: > 10 µM
17 | Clc1cccc(N2CCN(Cc3ccco3)CC2)c1 |  | 6% | 
18 | CC(=O)c1ccc(N2CCN(Cc3ccccc3)CC2)cc1 | 0.71 µM | 94% | 

Row | SMILES | EC50 [5] | inhibition (N2a-cl3) | other results
19 | c1cncc(CN2CCN(c3ccc(-c4nc5ccccc5s4)cc3)CC2)c1 | 0.4 µM |  | t1/2 (Liver microsomes): 34.3 min; t1/2 (Liver): 17.3 min; AUC(0-t) at 6 h [1]: 2700 nM·h; Cmax (Plasma): 0.6 µM; AUC (Brain): 14400 nM·h; Cmax [3]: 3 µM; CC50 [4]: > 10 µM
20 | CC(=O)c1ccc(N2CCN(Cc3sccc3C)CC2)cc1 |  | 78% | 
21 | Cc1ccc(CN2CCN(c3ccc(-c4nc5ccccc5o4)cc3)CC2)cn1 | > 10 µM |  | CC50 [4]: > 10 µM
22 | Fc1ccc(CN2CCN(c3ccc(-c4nc5ccccc5o4)cc3)CC2)cn1 | 0.4 µM |  | t1/2 (Liver microsomes): 43.6 min; t1/2 (Liver): 7.3 min; AUC(0-t) at 6 h [1]: 1200 nM·h; AUC (Brain): 1300 nM·h; Cmax [3]: 0.4 µM; CC50 [4]: > 10 µM
23 | c1cncc(CN2CCN(c3ccc(-c4ncco4)cc3)CC2)c1 | > 10 µM |  | CC50 [4]: > 10 µM
24 | Clc1ccc(N2CCN(Cc3cccnc3)CC2)cc1 |  | 0% | 
25 | c1ccc(N2CCN(Cc3cccnc3)CC2)cc1 |  | 4% | 
26 | c1ccc(CN2CCN(c3ccccc3)CC2)cc1 |  | 5% | 
27 | CC(=O)c1ccc(N2CCN(Cc3cccs3)CC2)cc1 | 1.95 µM | 91% | 
28 | COc1cccc(N2CCN(Cc3cccnc3)CC2)c1 | > 32 µM |  | 
29 | Clc1cccc(N2CCN(Cc3cc(Br)cs3)CC2)c1 |  | 34% | 
30 | Cc1ccc(CN2CCN(c3ccc(-c4nc5ccccc5o4)cc3)CC2)o1 | 3.3 µM |  | CC50 [4]: > 10 µM
31 | Clc1cccc(N2CCN(Cc3ccccc3)CC2)c1 |  | 7% | 
32 | COc1ccccc1N1CCN(Cc2cccnc2)CC1 | > 32 µM |  | 
33 | COc1ccc(N2CCN(Cc3cccs3)CC2)cc1 |  | 16% | 
34 | Clc1ccc(N2CCN(Cc3ccccc3)CC2)cc1 |  | 6% | 
35 | COc1ccc(N2CCN(Cc3ccccc3)CC2)cc1 |  | 7% | 
